Experimental data reported in paper PMC4550085 (Chemical communications (Cambridge, England), 2015).

Experiments:
[1] = pH titration of fluorescence intensity of the dyes and CPP-dye adducts; type: physicochemical
[2] = previously shown; cited from earlier work
[3] = system: HeLa cells; experiment: FACS analysis of cytosolic delivery of NF-labelled CPPs; type: cell-based; details: 2 h; for cytosolic delivery efficiency relative to Tat: 5 µM NF-labelled peptides; for Cytosolic delivery (MFI^NF, %): relative to Tat (100%), 5 µM NF-labelled peptide
Outline: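 HeLa cells were exposed for 2 h to 5 µM naphthofluorescein-labelled peptide and analysed by FACS with excitation at 633 nm. Background fluorescence was subtracted from the mean fluorescence intensity (MFI). Values are relative to the Tat conjugate (100%) and are mean ± SD of three independent experiments.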

[4] = cited from earlier work
[5] = system: HeLa cells; experiment: Endosomal escape efficiency calculated from NF and Rho MFI; type: cell-based; details: for Endosomal escape efficiency (γ, %): relative to Tat (100%), calculated from MFI^NF/MFI^Rho; for endosomal escape efficiency relative to Tat: γ=(MFI NF/MFI Rho)/(MFI Tat NF/MFI Tat Rho), HeLa cells, 5 µM
[6] = system: HeLa cells; experiment: FACS analysis of total cellular uptake of Rho-labelled CPPs; type: cell-based; details: for Total cellular uptake (MFI^Rho, %): relative to Tat (100%), 5 µM Rho-labelled peptide, 2 h
Outline: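 Total uptake: HeLa cells were treated for 2 h with 5 µM rhodamine-labelled peptide and analysed by FACS with excitation at 561 nm. MFI was background-subtracted. Values are relative to the Tat conjugate (100%) and are mean ± SD of three independent experiments.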

[7] = system: HeLa cells; experiment: MTT cytotoxicity assay; type: cell-based; details: up to 25 µM concentration
[8] = system: HeLa cells; experiment: Live-cell confocal microscopy of labelled CPPs; type: cell-based; details: 5 µM for 2 h

Row | Substance | change in fluorescence intensity with pH ([1]; pH range of 5–10, Ex/Em 545/590 nm) | pH profile of CPP-dye adduct compared with the unmodified dye ([1]; dye attached to the glutamine side chain of cFΦR4, pH titration) | cytosolic delivery efficiency relative to Tat and R9 [2] | cytosolic delivery efficiency relative to Tat [3] | Cytosolic delivery (MFI^NF, %) [3] | cytosolic delivery efficiency relative to Tat, pCAP-based assay [4] | Endosomal escape efficiency (γ, %) [5] | endosomal escape efficiency relative to Tat [5] | total cellular uptake relative to Tat ([6]; 5 µM Rho-labelled peptides) | cytotoxicity, MTT assay [7] | intracellular fluorescence pattern [8] | Total cellular uptake (MFI^Rho, %) [6]
1 | rhodamine | no significant change in fluorescence intensity |  |  |  |  |  |  |  |  |  |  | 
2 | cyclo(FΦRRRRQ) (head to tail) [cFΦR4] |  | essentially identical pH profiles | 4–12 fold | ~ 10 fold | 1006% | 12 fold | 433% | 4.3 fold | 2.3 fold | Neither peptide showed any significant toxicity |  | 
3 | nonaarginine [R9] |  |  |  | ~ 2 fold | 197% | 3 fold | 173% | 1.7 fold |  |  | diffuse fluorescence in both cytoplasmic and nuclear regions | 114%
4 | YGRKKRRQRRR [Tat] |  |  |  |  | 100% |  | 100% |  |  |  | diffuse fluorescence in both cytoplasmic and nuclear regions | 100%
